Test results from ChEMBL document CHEMBL4265871, “Novel alkylated azoles as potent antifungals” (Eur J Med Chem, 2017).
Values after ≈ are worked out from the molar mass of the structure shown. Active and inactive are the calls of the source. The calls are words filed in the database; no cut-off is given here.

tested on: not listed separately; test: Selectivity index, ratio of EC50 for toxicity in human A549 cells to MIC100 for antifungal activity against Candida albicans ATCC 10231; format: cell-based; settings: read-out: Selectivity Index
How it was run: (§1)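 Selectivity index is the EC50 against the mammalian line (A549 or BEAS-2B) divided by the MIC against the given fungal strain.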

SMILES	selectivity ratio
CCCCCC(O)(Cn1cncn1)c1ccc(F)cc1F (stereo unspecified)	16
CCCCC(O)(Cn1cncn1)c1ccc(Cl)cc1Cl (stereo unspecified) [HEXACONAZOLE]	130
CCCCCC(O)(Cn1cncn1)c1ccccc1Cl (stereo unspecified)	4

tested on: not listed separately; test: Selectivity index, ratio of […] for toxicity in human A549 cells to MIC50 for antifungal activity against Aspergillus flavus ATCC MYA-3631; format: cell-based; settings: read-out: Selectivity Index

SMILES	selectivity ratio
CCCCCC(O)(Cn1cncn1)c1ccc(F)cc1F (stereo unspecified)	2
CCCCC(O)(Cn1cncn1)c1ccc(Cl)cc1Cl (stereo unspecified) [HEXACONAZOLE]	8
CCCCCC(O)(Cn1cncn1)c1ccccc1Cl (stereo unspecified)	1

tested on: Candida albicans; test: Antifungal activity against ITC and FLC-resistant Candida albicans ATCC 1237 incubated for 48 hrs by modified CLSI M27-A3 protocol based method; format: functional; settings: ATCC 1237, 48 h
How it was run: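 Because these Candida strains show trailing growth, MIC-2 was read, meaning 50% growth inhibition. Caspofungin and voriconazole were tested here; other controls came from earlier work.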

SMILES	MIC50
CCCCCC(O)(Cn1cncn1)c1ccc(F)cc1F (stereo unspecified)	26.4 µM (≈ 7.8 µg/mL)
CCCCC(O)(Cn1cncn1)c1ccc(Cl)cc1Cl (stereo unspecified) [HEXACONAZOLE]	24.8 µM (≈ 7.79 µg/mL)
CCCCCC(O)(Cn1cncn1)c1ccccc1Cl (stereo unspecified)	3.3 µM (≈ 0.97 µg/mL)

tested on: Aspergillus terreus; test: Antifungal activity against Aspergillus terreus ATCC MYA-3633 incubated for 48 hrs by CLSI M38-A2 protocol based method; format: functional; settings: ATCC MYA-3633, 48 h, read-out: MIC100

SMILES	MIC
CCCCCC(O)(Cn1cncn1)c1ccc(F)cc1F (stereo unspecified)	> 106 µM
CCCCC(O)(Cn1cncn1)c1ccc(Cl)cc1Cl (stereo unspecified) [HEXACONAZOLE]	3.1 µM (≈ 0.974 µg/mL)
CCCCCC(O)(Cn1cncn1)c1ccccc1Cl (stereo unspecified)	53.1 µM (≈ 15.6 µg/mL)

tested on: not listed separately; test: Selectivity index, ratio of […] for toxicity in human BEAS2B cells to MIC50 for antifungal activity against Aspergillus nidulans ATCC 38163; format: cell-based; settings: BEAS-2B cells, read-out: Selectivity Index

SMILES	selectivity ratio
CCCCCC(O)(Cn1cncn1)c1ccc(F)cc1F (stereo unspecified)	32
CCCCC(O)(Cn1cncn1)c1ccc(Cl)cc1Cl (stereo unspecified) [HEXACONAZOLE]	130
CCCCCC(O)(Cn1cncn1)c1ccccc1Cl (stereo unspecified)	32

tested on: A549; test: Toxicity in human A549 cells assessed as cell viability at 15.6 ug/ml incubated for 24 hrs by resazurin dye based assay; settings: a549, 24 h

SMILES	viability
CCCCC(O)(Cn1cncn1)c1ccc(Cl)cc1Cl (stereo unspecified) [HEXACONAZOLE]	> 85%

tested on: not listed separately; test: Selectivity index, ratio of EC50 for toxicity in human A549 cells to MIC50 for antifungal activity against Candida glabrata ATCC 2001; format: cell-based; settings: read-out: Selectivity Index; how it was run: as §1

SMILES	selectivity ratio
CCCCCC(O)(Cn1cncn1)c1ccc(F)cc1F (stereo unspecified)	4
CCCCC(O)(Cn1cncn1)c1ccc(Cl)cc1Cl (stereo unspecified) [HEXACONAZOLE]	8
CCCCCC(O)(Cn1cncn1)c1ccccc1Cl (stereo unspecified)	32

tested on: BEAS-2B; test: Toxicity in human BEAS2B cells assessed as cell viability at 15.6 ug/ml incubated for 24 hrs by resazurin dye based assay; settings: not given

SMILES	viability
CCCCC(O)(Cn1cncn1)c1ccc(Cl)cc1Cl (stereo unspecified) [HEXACONAZOLE]	> 85%

tested on: Candida albicans; test: Antifungal activity against ITC and FLC-resistant Candida albicans ATCC MYA-90819 incubated for 48 hrs by modified CLSI M27-A3 protocol based method; format: functional; settings: ATCC MYA-90819, 48 h

SMILES	MIC50
CCCCCC(O)(Cn1cncn1)c1ccc(F)cc1F (stereo unspecified)	13.2 µM (≈ 3.9 µg/mL)
CCCCC(O)(Cn1cncn1)c1ccc(Cl)cc1Cl (stereo unspecified) [HEXACONAZOLE]	6.2 µM (≈ 1.95 µg/mL)
CCCCCC(O)(Cn1cncn1)c1ccccc1Cl (stereo unspecified)	1.6 µM (≈ 0.47 µg/mL)

tested on: not listed separately; test: Hemolytic activity in mouse erythrocytes assessed as hemolysis level at 125 ug/ml incubated for 1 hr at 37 degC; format: ADME, cell-based, Erythrocyte; settings: read-out: Activity
How it was run: (§2)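 Mouse erythrocytes incubated 1 h at 37 °C with test agents over 1.95 to 125 µg/mL. Percent lysis is read for each concentration.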

SMILES	hemolysis at 1 h, 125 ug/ml
CCCCCC(O)(Cn1cncn1)c1ccc(F)cc1F (stereo unspecified)	45.4%
CCCCC(O)(Cn1cncn1)c1ccc(Cl)cc1Cl (stereo unspecified) [HEXACONAZOLE]	100%
CCCCCC(O)(Cn1cncn1)c1ccccc1Cl (stereo unspecified)	81%

tested on: not listed separately; test: Selectivity index, ratio of […] for toxicity in human A549 cells to MIC50 for antifungal activity against Aspergillus terreus ATCC MYA-3633; format: cell-based; settings: read-out: Selectivity Index

SMILES	selectivity ratio
CCCCCC(O)(Cn1cncn1)c1ccc(F)cc1F (stereo unspecified)	1
CCCCC(O)(Cn1cncn1)c1ccc(Cl)cc1Cl (stereo unspecified) [HEXACONAZOLE]	32
CCCCCC(O)(Cn1cncn1)c1ccccc1Cl (stereo unspecified)	2

tested on: Candida albicans; test: Antifungal activity against Candida albicans ATCC 10231 incubated for 48 hrs by modified CLSI M27-A3 protocol based method; format: functional; settings: ATCC 10231, 48 h, read-out: MIC100
How it was run: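 For C. albicans ATCC 10231, C. krusei ATCC 6258 and C. parapsilosis ATCC 22019, MIC-0 was read, meaning complete growth inhibition. For azole controls, MIC-2 (50% growth inhibition) was reported instead. Caspofungin and voriconazole were tested here; other controls came from earlier work.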

SMILES	MIC
CCCCCC(O)(Cn1cncn1)c1ccc(F)cc1F (stereo unspecified)	6.6 µM (≈ 1.95 µg/mL)
CCCCC(O)(Cn1cncn1)c1ccc(Cl)cc1Cl (stereo unspecified) [HEXACONAZOLE]	0.76 µM (≈ 0.239 µg/mL)
CCCCCC(O)(Cn1cncn1)c1ccccc1Cl (stereo unspecified)	26.5 µM (≈ 7.79 µg/mL)

tested on: Candida albicans; test: Induction of membrane permeabilization in Candida albicans ATCC 10231 at 1 to 4 times MIC incubated for 1 hr by propidium iodide staining based fluorescence microscopy; format: functional, organism-based; settings: not given
How it was run: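 C. albicans ATCC 10231 treated at 1× and 4× MIC and stained with propidium iodide, a membrane-impermeant dye, to detect membrane damage. Untreated cells, FLC (7.8 µg/mL) and KANB (C14) (7.8 µg/mL) serve as comparators.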

SMILES	Activity
CCCCCC(O)(Cn1cncn1)c1ccc(F)cc1F (stereo unspecified)	inactive

tested on: not listed separately; test: Selectivity index, ratio of EC50 for toxicity in human BEAS2B cells to MIC for antifungal activity against Candida parapsilosis ATCC 22019; settings: BEAS-2B cells

SMILES	selectivity ratio
CCCCCC(O)(Cn1cncn1)c1ccc(F)cc1F (stereo unspecified)	1040
CCCCC(O)(Cn1cncn1)c1ccc(Cl)cc1Cl (stereo unspecified) [HEXACONAZOLE]	1040
CCCCCC(O)(Cn1cncn1)c1ccccc1Cl (stereo unspecified)	261

tested on: Aspergillus flavus; test: Antifungal activity against Aspergillus flavus ATCC MYA-3631 incubated for 48 hrs by CLSI M38-A2 protocol based method; format: functional; settings: ATCC MYA-3631, 48 h, read-out: MIC100

SMILES	MIC
CCCCCC(O)(Cn1cncn1)c1ccc(F)cc1F (stereo unspecified)	52.8 µM (≈ 15.6 µg/mL)
CCCCC(O)(Cn1cncn1)c1ccc(Cl)cc1Cl (stereo unspecified) [HEXACONAZOLE]	12.4 µM (≈ 3.9 µg/mL)
CCCCCC(O)(Cn1cncn1)c1ccccc1Cl (stereo unspecified)	> 106 µM

tested on: not listed separately; test: Hemolytic activity in mouse erythrocytes assessed as hemolysis level at 15.6 ug/ml incubated for 1 hr at 37 degC; format: ADME, cell-based, Erythrocyte; settings: read-out: Activity; how it was run: as §2

SMILES	hemolysis at 1 h, 15.6 ug/ml
CCCCCC(O)(Cn1cncn1)c1ccc(F)cc1F (stereo unspecified)	0.9%
CCCCC(O)(Cn1cncn1)c1ccc(Cl)cc1Cl (stereo unspecified) [HEXACONAZOLE]	0%
CCCCCC(O)(Cn1cncn1)c1ccccc1Cl (stereo unspecified)	0%

tested on: not listed separately; test: Selectivity index, ratio of EC50 for toxicity in human BEAS2B cells to MIC50 for antifungal activity against ITC and FLC-resistant Candida albicans ATCC MYA-90819; format: cell-based; settings: BEAS-2B cells, read-out: Selectivity Index
How it was run: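 Ratio of the compound's EC50 against BEAS-2B cells to its MIC against the named C. albicans strain. […] For C. albicans strains other than ATCC 10231, trailing growth meant MIC-2 was taken, meaning 50% growth inhibition.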

SMILES	selectivity ratio
CCCCCC(O)(Cn1cncn1)c1ccc(F)cc1F (stereo unspecified)	8
CCCCC(O)(Cn1cncn1)c1ccc(Cl)cc1Cl (stereo unspecified) [HEXACONAZOLE]	16
CCCCCC(O)(Cn1cncn1)c1ccccc1Cl (stereo unspecified)	65

tested on: not listed separately; test: Selectivity index, ratio of EC50 for toxicity in human A549 cells to MIC50 for antifungal activity against ITC and FLC-susceptible Candida albicans ATCC MYA-2310; format: cell-based; settings: read-out: Selectivity Index; how it was run: as §1

SMILES	selectivity ratio
CCCCCC(O)(Cn1cncn1)c1ccc(F)cc1F (stereo unspecified)	4
CCCCC(O)(Cn1cncn1)c1ccc(Cl)cc1Cl (stereo unspecified) [HEXACONAZOLE]	16
CCCCCC(O)(Cn1cncn1)c1ccccc1Cl (stereo unspecified)	32

tested on: not listed separately; test: Selectivity index, ratio of […] for toxicity in human BEAS2B cells to MIC50 for antifungal activity against Aspergillus terreus ATCC MYA-3633; format: cell-based; settings: BEAS-2B cells, read-out: Selectivity Index

SMILES	selectivity ratio
CCCCCC(O)(Cn1cncn1)c1ccc(F)cc1F (stereo unspecified)	1
CCCCC(O)(Cn1cncn1)c1ccc(Cl)cc1Cl (stereo unspecified) [HEXACONAZOLE]	32
CCCCCC(O)(Cn1cncn1)c1ccccc1Cl (stereo unspecified)	2
